Results: ChEMBL document CHEMBL4665625, “New pyrido[3,4-g]quinazoline derivatives as CLK1 and DYRK1A inhibitors: synthesis, biological evaluation and binding mode analysis” (Eur J Med Chem, 2019)

Assays:
[1] = target: T1, Cyclin-dependent kinase 5/CDK5 activator 1 (Homo sapiens) (UniProt Q00535+Q15078); test: Inhibition of recombinant human CDK5/p25 expressed in bacteria assessed as residual activity at 10 uM using histone H1 as substrate in presence of [gamma-33P]ATP relative to control
Procedure, shortened: (§1)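 Human recombinant CDK5/p25 (bacterially expressed) assayed with 0.8 μg/μl histone H1 as substrate and 15 μM [γ-33P]ATP. Residual activity versus DMSO controls, triplicate.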

[2] = target: T1, Cyclin-dependent kinase 5/CDK5 activator 1 (Homo sapiens); test: Inhibition of recombinant human CDK5/p25 expressed in bacteria assessed as residual activity at 1 uM using histone H1 as substrate in presence of [gamma-33P]ATP relative to control; procedure, shortened: as §1
[3] = target: Dual specificity protein kinase CLK1 (Mus musculus) (UniProt P22518); test: Inhibition of recombinant mouse CLK1 expressed in bacteria assessed as residual activity at 10 uM using GRSRSRSRSRSR as substrate in presence of [gamma-33P]ATP relative to control
[4] = target: Dual specificity protein kinase CLK1 (Mus musculus) (UniProt P22518); test: Inhibition of recombinant mouse CLK1 expressed in bacteria assessed as residual activity at 1 uM using GRSRSRSRSRSR as substrate in presence of [gamma-33P]ATP relative to control
[5] = target: Dual specificity tyrosine-phosphorylation-regulated kinase 1A (Rattus norvegicus) (UniProt Q63470); test: Inhibition of rat DYRK1A kinase domain (1 to 499 residues) expressed in bacteria assessed as residual activity at 10 uM using KKISGRLSPIMTEQ as substrate in presence of [gamma-33P]ATP relative to control
Procedure, shortened: (§2)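 Buffer: 10 mM MgCl2, 1 mM EGTA, 1 mM DTT, 25 mM Tris-HCl pH 7.5, 50 μg/ml heparin, 0.15 mg/ml BSA.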

[6] = target: Dual specificity tyrosine-phosphorylation-regulated kinase 1A (Rattus norvegicus) (UniProt Q63470); test: Inhibition of rat DYRK1A kinase domain (1 to 499 residues) expressed in bacteria assessed as residual activity at 1 uM using KKISGRLSPIMTEQ as substrate in presence of [gamma-33P]ATP relative to control; procedure, shortened: as §2
[7] = organism: Sus scrofa domesticus; test: Inhibition of porcine brain CK1delta/epsilon assessed as residual activity at 10 uM using RRKHAAIGSpAYSITA as substrate in presence of [gamma-33P]ATP relative to control; format: tissue-based
[8] = organism: Sus scrofa domesticus; test: Inhibition of porcine brain CK1delta/epsilon assessed as residual activity at 1 uM using RRKHAAIGSpAYSITA as substrate in presence of [gamma-33P]ATP relative to control; format: tissue-based
[9] = target: T2, Glycogen synthase kinase-3 (Sus scrofa) (UniProt B2LUN4+I6LNT8); test: Inhibition of porcine brain GSK-3alpha/beta assessed as residual activity at 10 uM using YRRAAVPPSPSLSRHSSPHQSpEDEEE as substrate in presence of [gamma-33P]ATP relative to control; format: tissue-based; conditions: Sus scrofa domesticus
[10] = target: T2, Glycogen synthase kinase-3 (Sus scrofa); test: Inhibition of porcine brain GSK-3alpha/beta assessed as residual activity at 1 uM using YRRAAVPPSPSLSRHSSPHQSpEDEEE as substrate in presence of [gamma-33P]ATP relative to control; format: tissue-based; conditions: Sus scrofa domesticus
Procedure, shortened: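 Affinity-purified porcine brain GSK-3α/β with 0.01 µg/µl GS-1 peptide (phosphoserine-primed) as substrate and 15 µM [γ-33P]ATP. Buffer was 25 mM Tris-HCl pH 7.5, 10 mM MgCl2, 1 mM EGTA, 1 mM DTT, 50 µg/ml heparin and 0.15 mg/ml BSA. Radioactive incorporation was compared with DMSO-dilution controls, in triplicate.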

[11] = target: Dual specificity protein kinase CLK1 (Mus musculus, UniProt P22518); test: Inhibition of recombinant mouse CLK1 expressed in bacteria using GRSRSRSRSRSR as substrate in presence of [gamma-33P]ATP
[12] = Antiproliferative activity against hTERT-RPE1 cells assessed as cell viability at 2 uM after 48 hrs by CellTiter96 AQueous assay relative to control; format: cell-based, TERT-RPE1; conditions: human, read-out: Activity
Procedure, shortened: (§3)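 Cells grown in McCoy's 5a (HCT116), DMEM (SH-SY5Y, MDA-MB231, U-2 OS) or DMEM:F12 (hTERT-RPE1), each with 10% fetal calf serum, 2 mM L-glutamine, penicillin/streptomycin. Exposed to compound at 2 μM for 48 h; viability read by CellTiter96 AQueous per manufacturer, as % of DMSO-treated cells. Triplicate, mean ± SD; staurosporine as positive control.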

[13] = tested on: HCT-116; test: Antiproliferative activity against human HCT116 cells assessed as cell viability at 2 uM after 48 hrs by CellTiter96 AQueous assay relative to control; format: functional; conditions: read-out: Activity; procedure, shortened: as §3
[14] = tested on: MDA-MB-231; test: Antiproliferative activity against human MDA-MB-231 cells assessed as cell viability at 2 uM after 48 hrs by CellTiter96 AQueous assay relative to control; format: functional; conditions: read-out: Activity; procedure, shortened: as §3
[15] = tested on: SH-SY5Y; test: Antiproliferative activity against human SH-SY5Y cells assessed as cell viability at 2 uM after 48 hrs by CellTiter96 AQueous assay relative to control; format: functional; conditions: read-out: Activity; procedure, shortened: as §3
[16] = tested on: U2OS; test: Antiproliferative activity against human U2OS cells assessed as cell viability at 2 uM after 48 hrs by CellTiter96 AQueous assay relative to control; format: functional; conditions: read-out: Activity; procedure, shortened: as §3

T1 sequence (Q00535 whole entry): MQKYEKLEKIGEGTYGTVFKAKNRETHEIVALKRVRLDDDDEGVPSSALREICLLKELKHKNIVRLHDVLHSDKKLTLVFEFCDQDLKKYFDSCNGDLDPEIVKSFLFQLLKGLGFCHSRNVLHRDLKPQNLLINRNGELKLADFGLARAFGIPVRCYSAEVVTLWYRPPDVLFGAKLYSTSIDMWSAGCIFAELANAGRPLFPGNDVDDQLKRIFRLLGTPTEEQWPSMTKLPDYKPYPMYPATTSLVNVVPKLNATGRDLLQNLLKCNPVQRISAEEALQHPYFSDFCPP
T1 sequence (Q15078 99-307 partner limits assumed): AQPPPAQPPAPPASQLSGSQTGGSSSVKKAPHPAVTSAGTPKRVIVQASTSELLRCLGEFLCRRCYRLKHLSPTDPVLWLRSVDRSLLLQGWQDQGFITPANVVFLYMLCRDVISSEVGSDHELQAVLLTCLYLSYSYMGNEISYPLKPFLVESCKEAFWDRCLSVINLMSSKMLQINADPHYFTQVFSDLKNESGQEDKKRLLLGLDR
Sequence of Dual specificity protein kinase CLK1 (Mus musculus) (P22518 whole entry, looked up, the tested form may be a part): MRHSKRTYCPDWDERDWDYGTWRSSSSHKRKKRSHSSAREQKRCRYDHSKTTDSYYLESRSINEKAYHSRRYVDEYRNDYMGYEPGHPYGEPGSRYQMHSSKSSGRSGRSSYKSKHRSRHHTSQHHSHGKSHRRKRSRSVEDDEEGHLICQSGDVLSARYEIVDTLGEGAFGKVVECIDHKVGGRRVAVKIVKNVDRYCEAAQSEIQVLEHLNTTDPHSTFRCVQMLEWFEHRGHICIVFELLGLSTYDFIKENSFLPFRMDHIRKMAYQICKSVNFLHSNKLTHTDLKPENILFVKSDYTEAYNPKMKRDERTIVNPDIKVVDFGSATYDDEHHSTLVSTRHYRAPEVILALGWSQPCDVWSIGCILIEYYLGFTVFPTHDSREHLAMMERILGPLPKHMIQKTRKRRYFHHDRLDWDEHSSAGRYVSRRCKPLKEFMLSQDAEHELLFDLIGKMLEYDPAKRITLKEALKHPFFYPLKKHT
Sequence of Dual specificity protein kinase CLK1 (P22518 whole entry): as the sequence (P22518 whole entry, looked up, the tested form may be a part) above

SMILES	Activity [1] [%]	Activity [2] [%]	Activity [3] [%]	Activity [4] [%]	Activity [5] [%]	Activity [6] [%]	Activity [7] [%]	Activity [8] [%]	Activity [9] [%]	Activity [10] [%]	IC50 [11] [nM]	viability at 48 h, 2 µM [12] [%]	viability at 2 µM [13] [%]	viability at 2 µM [14] [%]	viability at 2 µM [15] [%]	viability at 2 µM [16] [%]
O=[N+]([O-])c1c2ccncc2cc2cnc(NCCCN3CCCC3)nc12	50	100	5	37	6	87	37	100	24	78	–	–	–	–	–	–
O=[N+]([O-])c1c2ccncc2cc2cnc(-c3ccccc3)nc12	62	100	17	71	38	100	57	100	100	100	–	–	–	–	–	–
O=[N+]([O-])c1c2ccncc2cc2cnc(NCCN3CCCC3)nc12	83	100	7	27	29	83	73	92	33	81	–	–	–	–	–	–
CCN(CC)CCNc1ncc2cc3cnccc3c([N+](=O)[O-])c2n1	79	100	8	46	47	88	78	91	26	74	–	–	–	–	–	–
CN1CCN(CCCNc2ncc3cc4cnccc4c([N+](=O)[O-])c3n2)CC1	48	100	8	22	3	54	32	92	2	59	133	25.8	9.7	11.7	36	2.5
CN(C)CCCNc1ncc2cc3cnccc3c([N+](=O)[O-])c2n1	64	100	3	27	31	84	59	86	24	80	–	–	–	–	–	–
CN1CCN(CCNc2ncc3cc4cnccc4c([N+](=O)[O-])c3n2)CC1	77	84	0	32	6	32	38	63	22	69	–	–	–	–	–	–
CCN(CC)CCCNc1ncc2cc3cnccc3c([N+](=O)[O-])c2n1	50	100	4	31	23	72	59	87	24	92	–	–	–	–	–	–
O=[N+]([O-])c1c2ccncc2cc2cnc(NCCN3CCCCC3)nc12	85	96	1	42	26	52	37	81	1	39	–	–	–	–	–	–
O=[N+]([O-])c1c2ccncc2cc2cnc(NCCCN3CCCCC3)nc12	53	100	7	16	6	56	34	100	24	76	125	–	–	–	–	–
O=[N+]([O-])c1c2ccncc2cc2cnc(NCCN3CCOCC3)nc12	69	100	5	36	20	73	75	93	43	88	–	–	–	–	–	–
CCN(CC)CCNc1ncc2cc3cnccc3c(N)c2n1	40	97	3	31	6	49	60	91	34	73	–	–	–	–	–	–
Nc1c2ccncc2cc2cnc(NCCN3CCCC3)nc12	51	100	4	33	7	54	61	90	29	62	–	–	–	–	–	–
Nc1c2ccncc2cc2cnc(NCCCN3CCCCC3)nc12	62	100	4	30	4	26	48	76	30	51	–	–	–	–	–	–
CN(C)CCNc1ncc2cc3cnccc3c(N)c2n1	86	96	21	51	32	60	82	78	48	58	–	–	–	–	–	–
CN[C@@H]1C[C@H]2O[C@@](C)([C@@H]1OC)n1c3ccccc3c3c4c(c5c6ccccc6n2c5c31)C(=O)NC4 [STAUROSPORINE]	–	–	–	–	–	–	–	–	–	–	–	9.1	27	3.9	9.4	0.4
CN(C)CCNc1ncc2cc3cnccc3c([N+](=O)[O-])c2n1	52	100	5	22	17	89	36	100	21	70	62	29.2	13.3	9.4	42.7	3.3
Nc1ncc2cc3cnccc3c(N)c2n1	–	–	–	–	–	–	–	–	–	–	–	0.2	1.3	43.4	0.9	0.4
Nc1c2ccncc2cc2cnc(NCCN3CCCCC3)nc12	76	95	11	44	16	37	52	74	24	43	–	–	–	–	–	–
O=[N+]([O-])c1c2ccncc2cc2cnc(NCCCN3CCOCC3)nc12	60	100	3	14	10	68	38	100	15	76	120	31	16.8	39	54	27
Nc1c2ccncc2cc2cnc(-c3ccccc3)nc12	65	92	32	68	41	80	51	62	40	85	–	–	–	–	–	–
